Bioassay records as filed in PubChem.
ZTA DNA inh = blocks Epstein-Barr virus ZTA, an EBNA-1 counter-screen | actives 0.15% (n = 320,000) | inhibition, % at 11 µM | P03206 | ZTA-DNA binding, fluorescence polarization; in the data active = inhibition above about 33%
Target sequence (P03206 whole entry, looked up): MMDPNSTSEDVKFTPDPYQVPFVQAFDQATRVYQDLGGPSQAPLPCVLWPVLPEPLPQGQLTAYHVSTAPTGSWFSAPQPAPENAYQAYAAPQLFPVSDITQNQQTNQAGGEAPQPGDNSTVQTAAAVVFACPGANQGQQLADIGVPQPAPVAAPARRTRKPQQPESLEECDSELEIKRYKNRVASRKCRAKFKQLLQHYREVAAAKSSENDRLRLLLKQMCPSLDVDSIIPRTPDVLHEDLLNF
NS3 helicase inh = blocks Hepatitis C virus NS3 helicase unwinding | NS3 helicase DNA unwinding, Cy5 molecular beacon fluorescence | inhibition, % at 10.9 µM | actives 0.56% (n = 290,000);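 active = inhibition above the mean of all tested compounds plus 3 SD, set per campaign, cut at about 35% in these data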;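 also: 0% = DMSO wells and 100% = thioflavine S control wells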
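Control set: DMSO versus 110 µM thioflavine S; Material: NS3 helicase fragment of HCV; Measured by: Cy5 fluorescence at 0 and 60 min, beacon hairpin quenching; Read-out basis: percent inhibition from t60/t0 fluorescence ratio; Times: reaction time 60 min, 25 °C; Repeats: single replicate; Compound dosing: single dose, 10.9 µM nominal final, DMSO 0.8% final.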
GPR7 antagonist = blocks human GPR7 receptor signaling; P48145; GPR7-expressing cells, fluorescence antagonist assay; inhibition, % at 4.4 µM; actives 1.1% (n = 290,000); AID 1861; in the data active = inhibition above about 16%, passing the limit was not always enough;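 also: cells stimulated with the agonist NPW; 0% = agonist with vehicle and 100% = vehicle without agonist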
Target sequence (P48145 whole entry, looked up): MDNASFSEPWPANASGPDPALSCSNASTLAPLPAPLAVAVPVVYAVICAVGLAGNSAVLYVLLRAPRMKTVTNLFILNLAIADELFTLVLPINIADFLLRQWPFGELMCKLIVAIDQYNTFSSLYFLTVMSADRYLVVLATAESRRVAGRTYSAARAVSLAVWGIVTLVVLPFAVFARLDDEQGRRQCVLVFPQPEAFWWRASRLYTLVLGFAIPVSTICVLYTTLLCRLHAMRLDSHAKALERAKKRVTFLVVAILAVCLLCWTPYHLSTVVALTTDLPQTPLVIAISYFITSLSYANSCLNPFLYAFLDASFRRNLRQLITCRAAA
DNA FID counter = displaces DNA intercalator in HCV helicase counter-screen. DNA fluorescent intercalator displacement, fluorescence. inhibition, % at 7.9 µM. actives 0.17% (n = 290,000); in the data active = inhibition above about 37%;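 also: 0% = vehicle and 100% = reference compound; higher means more ethidium bromide displaced from hairpin DNA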
EBNA-1 inh = blocks EBNA-1 binding to DNA | EBNA-1 DNA binding, fluorescence polarization | inhibition, % at 14.8 µM | actives 0.34% (n = 300,000) | AID 1950; in the data active = inhibition above about 28%
* marks the source's active call; other numbers are inactive results; / = no result shown; + = active, no number; ! = repeats disagree. Rows were chosen to be rich in hits. Some 2% of all compounds tested hit in one or more screens of this group.

SMILES	ZTA DNA inh	NS3 helicase inh	GPR7 antagonist	DNA FID counter	EBNA-1 inh
O=C(Nc1ccccc1)Nc1ccc(F)c([N+](=O)[O-])c1	-14	5	33*	10	4
Cc1nn(-c2ccccc2)c(C)c1C(=O)OC(C)C(=O)NC1CCCCC1C (stereo unspecified)	-9	/	/	/	/
Clc1ccccc1OCc1nnc(-c2ccccc2Br)o1	-12	-2	8	-7	-10
c1ccc(Nc2nc(NCC3CCCO3)c3ccccc3n2)cc1 (stereo unspecified)	-12	-36	16	22	-14
N#Cc1c(NC(=O)C2CC(c3ccccc3O)=NO2)sc2c1CCC2 (stereo unspecified)	-6	-5	0	1	34*
O=C(c1ccccn1)N(Cc1cc2ccccc2[nH]c1=O)C1CCCCC1	-9	5	7	-28	3
O=C(NCc1ccco1)c1sc2ccccc2c1Cl	-4	7	-2	-1	10
Cc1cc(OC(F)F)ccc1NC(=O)Nc1ccc([N+](=O)[O-])cc1	5	9	41*	21	1
Cc1ccc2oc(-c3ccc(C)c(NC(=S)NC(=O)c4cccs4)c3)nc2c1	-12	10	-12	-1	29*
Cc1nn(CC(=O)NCCN2CCCCC2C)c(=O)c2cc(-c3ccccc3)nn12 (stereo unspecified)	6	-1	-3	18	12
Cn1c(N=Nc2ccc(N3CCOCC3)cc2)[n+](C)c2ccccc21	/	-5	-21	59*	/
CC(C)Cn1c(=O)c(C(=O)NCc2ccc3c(c2)OCO3)c(O)c2ccccc21	-2	3	-8	-5	-11
COc1cccc(N/N=C/c2cccc(Br)c2O)c1	-10	0	-3	-1	9
Nc1cc(C(=O)O)c(N)c2c1C(=O)c1ccccc1C2=O	+	30	-8	-3	146*
COc1ccc(C(=S)N2CCN(c3cccc(Cl)c3)CC2)c(OC)c1	5	1	28*	-4	-4
Cc1cc(C)c2nc(C)cc(N/N=C/c3ccc(O)cc3)c2c1	-23	-10	-11	48*	-4
CCOC(=O)C1(CCOc2ccccc2)CCN(C(=O)CCSC)CC1	37*	-8	1	-36	-1
CC(C)(C)C(=O)NC(=S)NNC(=O)c1ccc(-c2ccccc2)cc1	-6	26	103*	-25	1
CCCCN(C(=O)c1ccc2c(c1)OCCO2)c1c(N)n(CC(C)C)c(=O)[nH]c1=O	1	/	/	/	-1
CC(=O)n1nc(-c2ccc(C)cc2)nc1NCc1ccc(F)cc1	/	-3	-5	-6	/
O=[N+]([O-])c1ccc(Sc2cccc[n+]2[O-])c2nonc12	/	14	20*	1	/
CCc1cc2c(=O)n(Cc3ccco3)c(SCC(=O)NCC3CCCO3)nc2s1 (stereo unspecified)	-2	2	0	-30	-10
CCCNC(=O)c1nnsc1S(=O)c1ccc(Cl)cc1 (stereo unspecified)	/	-14	16	5	/
Cc1ccc(C2(C)NC(=O)N(CC(=O)N(C)CC(=O)Nc3cccc(F)c3)C2=O)cc1 (stereo unspecified)	-13	/	/	/	/
C#CCOCCOCCOCCNc1nc(N2CCN(C(=O)[C@H]([C@@H](C)CC)n3cc([C@@H](N)CO)nn3)CC2)nc(N2CCN(C(=O)[C@H]([C@@H](C)CC)n3cc([C@@H](N)CC(C)C)nn3)CC2)n1	-6	-65	-8	31	4
SMILES	ZTA DNA inh	NS3 helicase inh	GPR7 antagonist	DNA FID counter	EBNA-1 inh
c1nc2sc3c(c2c2nnnn12)CCCC3	-10	3	18*	-1	3
Cc1ccccc1NC(=O)c1c(C)[nH]c(=S)c(C#N)c1-c1ccc(Cl)cc1	3	10	-9	-9	5
CCCC1=NN2C(=N)/C(=C\c3ccc(SCc4ccco4)o3)C(=O)N=C2S1	61*	25	-12	-29	50*
COc1cccc(OC)c1OCCCc1c(C)n[nH]c1C	6	8	16*	-16	7
CCn1cc(S(=O)(=O)Nc2ncccn2)cn1	-19	-4	-7	1	-10
CN(C)CCN(Cc1ccco1)C(=O)c1oc2ccccc2c1NC(=O)COc1ccccc1	-4	-71	22	38*	5
CC1CC2(C)Oc3ccccc3CC2C(C)C1CNCCCN(C)C (stereo unspecified)	-17	-42	44*	33	-12
COc1ccc(C(=O)C(CCC(CNC(C)(C)C)C(=O)c2ccc(OC)cc2)CNC(C)(C)C)cc1 (stereo unspecified)	6	-64	79*	43*	8
COc1cc(OC)c(NC(=O)C2CC(=O)N(c3ccc4c(c3)OCCO4)C2)cc1Cl (stereo unspecified)	-4	/	/	/	-5
Cc1ccccc1CSc1nnc(-c2ccco2)n1Cc1ccco1	-1	-1	17*	-30	3
Cc1c(C(=O)OCC(=O)Nc2ccc(S(N)(=O)=O)cc2)oc2c1ccc1ccccc12	33*	5	18	-1	72*
CCOC(=O)C1=C(COC(=O)CCOc2ccccc2)NC(=O)NC1C (stereo unspecified)	-4	/	/	/	/
COc1ccc(-c2noc(CCC(=O)NCCCN3CCC(Cc4ccccc4)CC3)n2)cc1	4	-80	29*	25	3
Cc1cc(N2CCN(C)CC2)nc2ccc(NC(=S)NCCCN3CCc4ccccc4C3)cc12	-4	-32	-9	41*	5
C#CCOCCOCCOCCNc1nc(N2CCN(C(=O)[C@H](CCCCN)n3cc([C@@H](N)CC(C)C)nn3)CC2)nc(N2CCN(C(=O)[C@H](CCCCN)n3cc([C@@H](N)CC(C)C)nn3)CC2)n1	-8	-65	-6	58*	-2
CC(C)C[C@H](NC(=O)N1CC(=O)Nc2ccccc21)C(=O)N[C@@H](Cc1ccccc1)C(=O)O	-8	19	-4	-34	-15
C=Cc1ccc(Cn2nc(-c3ccc(C)cc3)ccc2=O)cc1	-11	-4	33	-33	2
COc1cccc(NC(=O)COC(=O)Cc2ccccc2[N+](=O)[O-])c1	-28	-3	3	-9	4
CC(=O)Nc1cccc(OCc2cnc(Cl)s2)c1	16	13	20*	-4	-1
O=C(Cc1ccccc1)NNc1c2ccccc2nc2ccccc12	22	-15	-9	1	-2
O=[N+]([O-])c1ccc(S(=O)(=O)c2cccc(C(F)(F)F)c2)nc1	3	/	/	/	-4
CCOc1cc(CNc2ccc(N3CCCC3)cc2)cc(Cl)c1OC	159*	17	1	-3	97*
COc1cccc(=O)c2c(C)oc(C)c12	8	7	19*	-4	0
Cc1ccccc1OCCN1C(=O)C(=O)c2cccc(C)c21	13	-8	21*	-2	-1
CCCOc1ccc(Br)cc1CSC(=N)N	-2	-44	54*	13	-4
O=C(NC(=S)Nc1cccc([N+](=O)[O-])c1)C1CCCC1	-6	-9	20*	-1	4
